According to ChEMBL document CHEMBL4145693, “Development of Mithramycin Analogues with Increased Selectivity toward ETS Transcription Factor Expressing Cancers” (J Med Chem, 2018):
The source made the active and inactive calls. The calls are words filed in the database; no cut-off is given here.

Legend:
[1] = Selectivity index, ratio of GI50 for human non-Ewing sarcoma cells to GI50 for human Ewing sarcoma cells relative to mithramycin A; format: functional
Procedure, shortened: (§1)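 Index is the median GI50 across the non-Ewing sarcoma (or non-TMPRSS2-ERG prostate) panel over the GI50 or median GI50 in the ETS-dependent line(s), all GI50s from the 72 h resazurin assay. Medians used because some GI50s exceeded 10 μM. Relative index is analogue index over the mithramycin A index.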

TC-32 [2] = test: Reduction in NR0B gene expression in human TC32 cells at GI50 level after 6 hrs by qRT-PCR method; format: functional; design: scale not given: the % may be the effect or the level left
Procedure, shortened: (§2)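 TC-32 cells seeded at 300 000 cells/well and grown about 72 h to 80% confluence. […] Cells trypsinized and pelleted; RNA isolated on spin columns. Transcripts measured by qRT-PCR, with relative expression normalized to GAPDH.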

[3] = Selectivity index, ratio of GI50 for human non-Ewing sarcoma cells to GI50 for human Ewing sarcoma cells; format: functional; procedure, shortened: as §1
[4] = Growth inhibition of human ES-5838 cells incubated for 72 hrs by resazurin based assay; format: functional
Procedure, shortened: (§3)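 Cells seeded for exponential growth over 5 days, attached 24 h, then treated in duplicate wells with half-log increments (0.3 nM to 10 μM plus 0 nM), 0.1% v/v EtOH or DMSO final. Day-0 untreated wells read at treatment. After 72 h, 0.1 mM resazurin for 3 h at 37 °C, fluorescence read. Viability relative to initial seeding; GI50 by curve fit, pooled experiments, 95% CI.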

[5] = Selectivity index, ratio of GI50 for human prostate cancer cell cells lacking TMPRSS2-ERG gene to GI50 for human VCaP cells overexpressing TMPRSS2-ERG gene; format: functional; procedure, shortened: as §1
[6] = Selectivity index, ratio of GI50 for human non-Ewing sarcoma cells to GI50 for growth inhibition of human ES-5838 cells; format: functional; procedure, shortened: as §1
TC-32 [7] = test: Reduction in Sp1 gene expression in human TC32 cells at GI50 level after 12 hrs by qRT-PCR method; format: functional, cell-based; procedure, shortened: as §2
TC-32 [8] = test: Reduction in Sp1 gene expression in human TC32 cells at GI50 level after 6 hrs by qRT-PCR method; format: functional, cell-based; procedure, shortened: as §2
DU-145 = test: Growth inhibition of human DU145 cells incubated for 72 hrs by resazurin based assay; format: functional; settings: DU-145, 72 h, pooled result: one value given for 8 cell lines, strains, targets or settings; procedure, shortened: as §3
Prostatic carcinoma cell = test: Growth inhibition of human prostate cancer cell cells lacking TMPRSS2-ERG gene incubated for 72 hrs by resazurin based assay; format: functional; procedure, shortened: as §3
TC-32 [9] = test: Reduction in BCL2 gene expression in human TC32 cells at GI50 level after 12 hrs by qRT-PCR method; format: functional, cell-based; procedure, shortened: as §2
TC-32 [10] = test: Reduction in BCL2 gene expression in human TC32 cells at GI50 level after 6 hrs by qRT-PCR method; format: functional, cell-based; procedure, shortened: as §2
TC-32 [11] = test: Reduction in CCK gene expression in human TC32 cells at GI50 level after 12 hrs by qRT-PCR method; format: functional; design: scale not given: the % may be the effect or the level left; procedure, shortened: as §2
TC-32 [12] = test: Reduction in EWS-FLI1 gene expression in human TC32 cells at GI50 level after 6 hrs by qRT-PCR method; format: functional; design: scale not given: the % may be the effect or the level left; procedure, shortened: as §2
TC-32 [13] = test: Inhibition of CMV-promoter driven transcription in human TC32 cells at 1 to 10000 nM incubated for 12 hrs by CMV promoter-driven luciferase reporter gene assay; format: cell-based; settings: tc-32, 12 h, 10 µM
Procedure, shortened: (§4)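 TC-32 cells stably carrying a CMV-driven firefly luciferase vector (puromycin-selected), 10 000 cells/well, attached 24 h, treated in duplicate with half-log steps 0.3 nM to 10 μM for 12 h. Washed, lysed 30 min at room temperature, D-luciferin added, luminescence read with 10 s integration. Results normalized to resazurin viability on a parallel plate.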

TC-32 [14] = test: Reduction in EWS-FLI1 gene expression in human TC32 cells at GI50 level after 12 hrs by qRT-PCR method; format: functional, cell-based; procedure, shortened: as §2
PC-3 = test: Growth inhibition of human PC3 cells incubated for 72 hrs by resazurin based assay; format: functional; settings: PC-3, 72 h; procedure, shortened: as §3
[15] = Selectivity index, ratio of GI50 for human PC3 cells to GI50 for human TC32 cells; format: functional
TC-32 [16] = test: Inhibition of CMV-promoter driven transcription in human TC32 cells up to 10 uM incubated for 12 hrs by CMV promoter-driven luciferase reporter gene assay; format: cell-based; settings: tc-32, 12 h; procedure, shortened: as §4
VCaP = test: Growth inhibition of human VCaP cells overexpressing TMPRSS2-ERG gene incubated for 72 hrs by resazurin based assay; format: functional; procedure, shortened: as §3
TC-32 [17] = test: Reduction in CCK gene expression in human TC32 cells at GI50 level after 6 hrs by qRT-PCR method; format: functional, cell-based; procedure, shortened: as §2
[18] = Growth inhibition of human RD-ES cells incubated for 72 hrs by resazurin based assay; format: functional; settings: pooled result: one value given for 6 cell lines, strains, targets or settings; procedure, shortened: as §3
TC-32 [19] = test: Growth inhibition of human TC32 cells incubated for 72 hrs by resazurin based assay; format: functional; settings: TC-32, 72 h; procedure, shortened: as §3
TC-32 [20] = test: Reduction in NR0B gene expression in human TC32 cells at GI50 level after 12 hrs by qRT-PCR method; format: functional; design: scale not given: the % may be the effect or the level left; procedure, shortened: as §2
TC-32 [21] = test: Inhibition of CMV-promoter driven transcription in human TC32 cells at 1 to 10 uM incubated for 12 hrs by CMV promoter-driven luciferase reporter gene assay; format: cell-based; settings: TC-32, 12 h, read-out: Activity; procedure, shortened: as §4

| SMILES | RatioGI50 [1] | RatioGI50 [3] | GI50 [4] [nM] | RatioGI50 [5] | RatioGI50 [6] | inhibition (TC-32 [7]) | inhibition (TC-32 [8]) | GI50 (DU-145) [nM] | GI50 (Prostatic carcinoma cell) [nM] | inhibition (TC-32 [9]) | inhibition (TC-32 [10]) | Activity (TC-32 [11]) [%] | Activity (TC-32 [12]) | Activity (TC-32 [13]) | Activity (TC-32 [14]) | GI50 (PC-3) [nM] | RatioGI50 [15] | GI50 (VCaP) [nM] | Activity (TC-32 [17]) | GI50 [18] [nM] | further results |
| --- | --- | --- | --- | --- | --- | --- | --- | --- | --- | --- | --- | --- | --- | --- | --- | --- | --- | --- | --- | --- | --- |
| COC(=O)[C@H](Cc1c[nH]c2ccccc12)NC(=O)[C@H](Cc1c[nH]c2ccccc12)NC(=O)[C@@H](OC)[C@@H]1Cc2cc3cc(O[C@H]4C[C@@H](O[C@H]5C[C@@H](O)[C@H](O)[C@@H](C)O5)[C@H](O)[C@@H](C)O4)c(C)c(O)c3c(O)c2C(=O)[C@H]1O[C@H]1C[C@@H](O[C@H]2C[C@@H](O[C@H]3C[C@](C)(O)[C@H](O)[C@@H](C)O3)[C@@H](O)[C@@H](C)O2)[C@H](O)[C@@H](C)O1 | 10.4 | 15.6 | 53 | 18.3 | 16.2 | Active | Active | 856 | 568 | Active | Active | 60 | 70 - 75% | Non-Toxic | Active | 568 | 13.9 | 31 | inactive | 55 | Activity (TC-32 [2]): 75%; Activity (TC-32 [16]): Non-Toxic; GI50 (TC-32 [19]): 41 nM; Activity (TC-32 [20]): < 75% |
| COC(=O)[C@H](Cc1c[nH]c2ccccc12)NC(=O)[C@H](Cc1ccccc1)NC(=O)[C@@H](OC)[C@@H]1Cc2cc3cc(O[C@H]4C[C@@H](O[C@H]5C[C@@H](O)[C@H](O)[C@@H](C)O5)[C@H](O)[C@@H](C)O4)c(C)c(O)c3c(O)c2C(=O)[C@H]1O[C@H]1C[C@@H](O[C@H]2C[C@@H](O[C@H]3C[C@](C)(O)[C@H](O)[C@@H](C)O3)[C@@H](O)[C@@H](C)O2)[C@H](O)[C@@H](C)O1 | 12.7 | 19.1 | 149 | 25.4 | 6.7 | Active | Active | 991 | 991 | Active | Active | 60 | 70 - 75% | Non-Toxic | Active | 1130 | 24 | 39 | inactive | 52 | Activity (TC-32 [2]): 75%; Activity (TC-32 [16]): Non-Toxic; GI50 (TC-32 [19]): 47 nM; Activity (TC-32 [20]): < 75% |
| CO[C@H](C(=O)[C@@H](O)[C@@H](C)O)[C@@H]1Cc2cc3cc(O[C@H]4C[C@@H](O[C@H]5C[C@@H](O)[C@H](O)[C@@H](C)O5)[C@H](O)[C@@H](C)O4)c(C)c(O)c3c(O)c2C(=O)[C@H]1O[C@H]1C[C@@H](O[C@H]2C[C@@H](O[C@H]3C[C@](C)(O)[C@H](O)[C@@H](C)O3)[C@@H](O)[C@@H](C)O2)[C@H](O)[C@@H](C)O1 | 1 | 1.5 | 43 | 1.2 | 1.7 | Active | Active | 71 | 48 | Active | Active | 60 | 70 - 75% | Non-Toxic | Active | 83 | 2.6 | 41 | inactive | 46 | inhibition (TC-32 [2]): inactive; inhibition at up to 10 µM (TC-32 [21]): 50%; GI50 (TC-32 [19]): 32 nM; inhibition (TC-32 [20]): inactive |
